In test [1] the target is DNA gyrase (Staphylococcus aureus, UniProt P0A0K8+P20831). Kind of test: Inhibition of Staphylococcus aureus DNA gyrase supercoiling activity using pNO1 plasmid DNA as substrate incubated for 30 mins by fluorescence based microtiter plate reader assay. It counts as protein-complex assay.
Test [2] deals with Voltage-gated inwardly rectifying potassium channel KCNH2 (Homo sapiens, UniProt Q12809). In words: Inhibition of hERG by fluorescence polarization assay. It counts as toxicity. An outline of the steps:
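hERG inhibition was measured with a commercial Predictor hERG fluorescence-polarization kit.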
On the technique in general: hERG is a cardiac potassium channel; its block is linked to QT prolongation.

In test [3] the target is DNA gyrase (Escherichia coli, UniProt P0AES4+P0AES6). Kind of test: Inhibition of Escherichia coli DNA gyrase by fluorescence based microtiter plate reader assay. It counts as protein-complex assay.
For test [4], the system named is Staphylococcus aureus. Kind of test: Antibacterial activity against methicillin-resistant Staphylococcus aureus CC398 assessed as inhibition of bacterial growth by broth microdilution method. It counts as functional. In general terms: In broth dilution the organism is exposed to a series of concentrations in liquid medium.
Test [5] relates to Staphylococcus aureus. In words: Antibacterial activity against methicillin-susceptible Staphylococcus aureus NCTC 8325-4 assessed as inhibition of bacterial growth by broth microdilution method. It counts as functional.
The target of test [6] is Topoisomerase IV (Staphylococcus aureus, UniProt P0C1S7+P0C1U9). Kind of test: Inhibition of Staphylococcus aureus topoisomerase 4 using pNO1 plasmid DNA as substrate incubated for 30 mins by fluorescence based microtiter plate reader assay. It counts as protein-complex assay.
The mark [7] stands for this setting: Staphylococcus aureus, CC398, read-out: MIC.
The mark [8] stands for this setting: Staphylococcus aureus, NCTC 8325-4, read-out: MIC.

“And” between values parts separate entries of the source, which are not always exact repeats. Equal values may be shown once.

For 22 molecules, IC50, EC50 and MIC results are on record in ChEMBL document CHEMBL5131416, “Solid-phase synthesis and biological evaluation of piperazine-based novel bacterial topoisomerase inhibitors” (Bioorg Med Chem Lett, 2022).

As usually defined, the IC50 is the concentration that gives 50% inhibition. Broadly, the EC50 is the concentration needed to bring the measured effect to its halfway point. Low values mean higher potency in that assay, high ones lower potency in that assay. For orientation: MIC means the smallest concentration in the dilution series that meets the test's criterion for growth inhibition.

DNA gyrase (Staphylococcus aureus, UniProt P0A0K8+P20831), sequence (P0A0K8 whole entry): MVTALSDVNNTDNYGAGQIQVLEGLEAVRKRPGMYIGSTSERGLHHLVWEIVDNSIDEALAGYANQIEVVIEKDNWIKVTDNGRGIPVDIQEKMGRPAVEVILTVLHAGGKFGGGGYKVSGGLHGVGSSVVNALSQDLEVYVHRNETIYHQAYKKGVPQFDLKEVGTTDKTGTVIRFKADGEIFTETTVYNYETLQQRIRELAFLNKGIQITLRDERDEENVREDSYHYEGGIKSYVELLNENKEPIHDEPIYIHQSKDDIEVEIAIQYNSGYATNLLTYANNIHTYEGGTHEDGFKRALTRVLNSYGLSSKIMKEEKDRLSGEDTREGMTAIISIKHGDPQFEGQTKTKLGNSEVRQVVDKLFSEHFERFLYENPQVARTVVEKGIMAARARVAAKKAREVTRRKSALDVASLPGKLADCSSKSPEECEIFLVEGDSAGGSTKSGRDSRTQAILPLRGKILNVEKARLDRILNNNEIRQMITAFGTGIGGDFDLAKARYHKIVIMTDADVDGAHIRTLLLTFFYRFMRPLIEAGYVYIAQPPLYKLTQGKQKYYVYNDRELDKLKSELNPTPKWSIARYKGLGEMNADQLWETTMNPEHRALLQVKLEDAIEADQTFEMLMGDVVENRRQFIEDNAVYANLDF
DNA gyrase (Staphylococcus aureus, UniProt P0A0K8+P20831), sequence (P20831 whole entry): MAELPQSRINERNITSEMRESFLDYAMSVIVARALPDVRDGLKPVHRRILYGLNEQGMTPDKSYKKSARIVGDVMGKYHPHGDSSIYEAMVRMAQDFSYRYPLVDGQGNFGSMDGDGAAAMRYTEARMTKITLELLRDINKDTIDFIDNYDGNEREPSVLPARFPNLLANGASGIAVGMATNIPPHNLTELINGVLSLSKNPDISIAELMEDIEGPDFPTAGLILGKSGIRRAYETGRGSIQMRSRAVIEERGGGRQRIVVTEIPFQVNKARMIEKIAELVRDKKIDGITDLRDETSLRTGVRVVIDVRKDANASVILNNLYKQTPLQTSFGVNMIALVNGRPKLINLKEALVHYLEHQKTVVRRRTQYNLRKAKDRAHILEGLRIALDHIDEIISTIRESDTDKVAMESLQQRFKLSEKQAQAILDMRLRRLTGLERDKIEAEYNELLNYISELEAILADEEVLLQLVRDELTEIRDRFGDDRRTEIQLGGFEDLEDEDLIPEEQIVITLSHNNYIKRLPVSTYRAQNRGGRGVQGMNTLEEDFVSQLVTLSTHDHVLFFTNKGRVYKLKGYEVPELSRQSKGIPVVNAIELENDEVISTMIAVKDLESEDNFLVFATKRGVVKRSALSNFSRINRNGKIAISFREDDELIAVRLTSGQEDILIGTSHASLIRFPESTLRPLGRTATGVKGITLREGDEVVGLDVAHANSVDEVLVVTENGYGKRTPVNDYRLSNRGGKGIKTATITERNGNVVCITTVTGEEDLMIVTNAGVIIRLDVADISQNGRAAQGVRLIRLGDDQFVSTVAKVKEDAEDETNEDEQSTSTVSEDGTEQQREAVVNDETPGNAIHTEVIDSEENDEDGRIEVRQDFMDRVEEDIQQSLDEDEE
Voltage-gated inwardly rectifying potassium channel KCNH2, sequence (Q12809 whole entry): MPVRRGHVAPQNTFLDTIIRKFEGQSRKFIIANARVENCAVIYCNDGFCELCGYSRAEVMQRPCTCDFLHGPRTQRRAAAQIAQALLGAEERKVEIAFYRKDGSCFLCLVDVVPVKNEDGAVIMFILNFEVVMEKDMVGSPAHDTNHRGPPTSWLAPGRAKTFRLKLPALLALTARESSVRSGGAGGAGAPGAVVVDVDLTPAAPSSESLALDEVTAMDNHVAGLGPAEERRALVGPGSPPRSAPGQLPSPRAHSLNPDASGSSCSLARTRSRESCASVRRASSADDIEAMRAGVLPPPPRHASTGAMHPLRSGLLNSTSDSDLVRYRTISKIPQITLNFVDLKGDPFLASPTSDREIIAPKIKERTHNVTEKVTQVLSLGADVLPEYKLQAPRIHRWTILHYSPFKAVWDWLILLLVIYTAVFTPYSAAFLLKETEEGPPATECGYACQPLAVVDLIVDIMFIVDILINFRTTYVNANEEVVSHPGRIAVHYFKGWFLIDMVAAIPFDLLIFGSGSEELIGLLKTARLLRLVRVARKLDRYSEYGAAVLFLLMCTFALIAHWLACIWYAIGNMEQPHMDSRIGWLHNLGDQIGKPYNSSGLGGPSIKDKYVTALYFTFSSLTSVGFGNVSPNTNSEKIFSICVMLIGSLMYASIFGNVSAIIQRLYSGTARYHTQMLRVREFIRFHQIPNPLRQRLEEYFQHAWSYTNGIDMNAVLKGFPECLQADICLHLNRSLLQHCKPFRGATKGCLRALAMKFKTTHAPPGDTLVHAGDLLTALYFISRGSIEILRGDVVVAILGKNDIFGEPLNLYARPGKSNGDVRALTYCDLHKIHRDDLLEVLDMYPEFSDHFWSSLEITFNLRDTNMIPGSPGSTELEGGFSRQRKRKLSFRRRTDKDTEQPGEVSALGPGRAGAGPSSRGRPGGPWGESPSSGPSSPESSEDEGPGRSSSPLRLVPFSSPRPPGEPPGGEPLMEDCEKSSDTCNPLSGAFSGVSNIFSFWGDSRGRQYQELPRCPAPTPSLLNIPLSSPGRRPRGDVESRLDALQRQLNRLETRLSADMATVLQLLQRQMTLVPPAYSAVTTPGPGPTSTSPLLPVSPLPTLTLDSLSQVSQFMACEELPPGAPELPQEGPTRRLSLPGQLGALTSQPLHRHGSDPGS
Topoisomerase IV, sequence (P0C1U9 whole entry): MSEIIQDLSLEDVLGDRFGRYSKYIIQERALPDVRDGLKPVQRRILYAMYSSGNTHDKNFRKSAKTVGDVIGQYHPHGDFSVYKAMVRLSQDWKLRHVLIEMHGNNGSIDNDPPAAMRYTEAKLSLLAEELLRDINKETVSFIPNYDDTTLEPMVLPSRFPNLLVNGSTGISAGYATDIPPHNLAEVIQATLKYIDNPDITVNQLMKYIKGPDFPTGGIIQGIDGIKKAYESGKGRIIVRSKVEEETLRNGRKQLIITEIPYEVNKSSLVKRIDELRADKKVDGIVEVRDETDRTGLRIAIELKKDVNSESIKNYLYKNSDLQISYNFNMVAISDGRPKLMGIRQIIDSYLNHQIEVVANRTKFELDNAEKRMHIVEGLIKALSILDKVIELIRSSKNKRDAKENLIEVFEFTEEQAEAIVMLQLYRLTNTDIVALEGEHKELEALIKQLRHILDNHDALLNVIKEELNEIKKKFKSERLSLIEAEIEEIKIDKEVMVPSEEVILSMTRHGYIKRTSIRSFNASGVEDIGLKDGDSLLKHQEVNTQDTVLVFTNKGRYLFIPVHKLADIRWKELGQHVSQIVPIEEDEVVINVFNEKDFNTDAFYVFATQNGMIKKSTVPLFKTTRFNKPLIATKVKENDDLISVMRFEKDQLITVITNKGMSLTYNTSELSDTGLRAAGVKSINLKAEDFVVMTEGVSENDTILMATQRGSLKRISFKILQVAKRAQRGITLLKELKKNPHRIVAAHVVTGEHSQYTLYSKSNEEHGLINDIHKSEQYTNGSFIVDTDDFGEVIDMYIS
Topoisomerase IV, sequence (P0C1S7 whole entry): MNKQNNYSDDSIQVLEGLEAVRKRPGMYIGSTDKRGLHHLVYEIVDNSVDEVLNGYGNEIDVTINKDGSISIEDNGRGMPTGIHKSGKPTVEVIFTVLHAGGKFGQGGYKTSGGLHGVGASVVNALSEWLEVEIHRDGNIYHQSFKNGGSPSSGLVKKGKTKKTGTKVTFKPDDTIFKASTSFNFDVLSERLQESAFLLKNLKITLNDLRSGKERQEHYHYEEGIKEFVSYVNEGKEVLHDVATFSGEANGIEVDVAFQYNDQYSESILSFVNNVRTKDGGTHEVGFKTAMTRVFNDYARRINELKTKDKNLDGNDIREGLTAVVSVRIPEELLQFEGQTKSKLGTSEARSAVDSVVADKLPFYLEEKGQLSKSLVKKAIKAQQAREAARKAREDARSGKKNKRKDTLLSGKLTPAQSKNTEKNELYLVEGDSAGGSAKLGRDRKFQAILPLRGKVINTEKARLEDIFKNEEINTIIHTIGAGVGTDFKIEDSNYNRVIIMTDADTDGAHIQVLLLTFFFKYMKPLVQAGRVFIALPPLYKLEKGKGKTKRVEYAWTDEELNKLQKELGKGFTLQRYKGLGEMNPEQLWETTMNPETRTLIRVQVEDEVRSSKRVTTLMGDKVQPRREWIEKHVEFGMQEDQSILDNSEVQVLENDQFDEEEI

As to `COc1ccc2ncc(F)c([C@@H](O)CC[C@@H]3CCN(CCSc4cccs4)C[C@@H]3C(=O)O)c2c1`, the IC50 stood at 0.34 µM in test [1], 3.9 µM in test [3] and 8.8 µM in test [6]. Also, in test [2], the EC50 was found to be 24 µM. The MIC was 0.2 µg/mL and 0.4 µM in test [4] (setting [7]); 0.8 µM and 0.4 µg/mL in test [5] (setting [8]).
Take `COc1ccc2ncc(F)c(CCCN3CCN(CCSc4cccs4)C[C@@H]3C(N)=O)c2c1`: the EC50 in test [2] came out at 2 µM. Besides, the MIC in test [5] (setting [8]) is 1.6 µM and 0.8 µg/mL.
For the molecule `COc1ccc2ncc(F)c(CCCN3CCN(CCCc4ccccc4)C[C@@H]3C(=O)O)c2c1`, the IC50 in test [1] is 0.46 µM; in test [6], 10.2 µM. Besides, the EC50 in test [2] is 17 µM. The MIC in test [4] (setting [7]) is 0.4 µg/mL and 0.9 µM; in test [5] (setting [8]) it was 1.7 µM and 0.8 µg/mL.
Consider `COc1ccc2ncc(F)c(CCCN3CCN(CCSc4cccs4)C[C@@H]3C(=O)O)c2c1`, for which the IC50 was determined as 0.37 µM in test [1], 5.4 µM in test [3] and 7.64 µM in test [6]. In test [2], this molecule came in with an EC50 of 17 µM. The MIC was 0.2 µg/mL and 0.4 µM in test [4] (setting [7]); 0.8 µM and 0.4 µg/mL in test [5] (setting [8]).
For `COc1ccc2ncc(F)c(/C=C/CN3CCN(CCSc4cccs4)C[C@@H]3C(=O)O)c2c1`, the IC50 amounted to 0.68 µM in test [1] and 1.81 µM in test [6]. The EC50 in test [2] was under 30 µM. Moreover, the MIC in test [4] (setting [7]) was 0.8 µg/mL and 1.6 µM; in test [5] (setting [8]), 3.1 µM and 1.5 µg/mL.
Consider `COc1ccc2ncc(F)c(CCCN3CCN(CCCCc4ccccc4)C[C@@H]3C(=O)O)c2c1`, for which the half-inhibitory concentration (IC50) amounted to 0.37 µM in test [1] and 3.82 µM in test [6]. Besides, in test [2], a half-maximal effect (EC50) was put at 21 µM. Besides, the MIC in test [4] (setting [7]) was 3.1 µg/mL and 6.5 µM; in test [5] (setting [8]) it was 12.9 µM and 6.2 µg/mL.
Regarding `COc1ccc2ncc(F)c(CCCN3CCN(C/C=C/c4cc(F)ccc4F)C[C@@H]3C(=O)O)c2c1`, the IC50 was 0.28 µM in test [1], 6.46 µM in test [3] and 2.41 µM in test [6]. Besides, the EC50 in test [2] was 25 µM. Further, the MIC in test [4] (setting [7]) is 0.1 µg/mL and 0.2 µM; in test [5] (setting [8]), 0.4 µM and 0.2 µg/mL.
Take `COc1ccc2ncc(F)c(CCCN3CCN(CCSc4cccs4)C[C@H]3C(=O)O)c2c1`: a half-maximal effect in test [2] (EC50) was put at 26 µM. Also, the MIC in test [4] (setting [7]) is 1.6 µg/mL and 3.3 µM; in test [5] (setting [8]), 6.3 µM and 3.1 µg/mL.
In the case of `COC(=O)[C@H]1CN(CCSc2cccs2)CCN1CCCc1c(F)cnc2ccc(OC)cc12`, the IC50 in test [1] was found to be 300 µM; in test [3], 18.4 µM. Moreover, in test [2], the EC50 was 2 µM. Further, the MIC in test [4] (setting [7]) is > 50 µg/mL and > 99.3 µM; in test [5] (setting [8]), > 99.3 µM and > 50 µg/mL.
Take `COc1ccc2ncc(F)c(CCCN3CCN(Cc4ccccc4)C[C@@H]3C(=O)O)c2c1`: a half-maximal effect in test [2] (EC50) was put at 25 µM. Besides, in test [5] (setting [8]), the MIC is > 114 µM and > 50 µg/mL.
In turn, `COC(=O)[C@@H]1CN(CCSc2cccs2)CCN1CCCc1c(F)cnc2ccc(OC)cc12` had a concentration for a half-maximal effect (EC50) in test [2] of 4 µM. The MIC was > 50 µg/mL and > 99.3 µM in test [4] (setting [7]); > 99.3 µM and > 50 µg/mL in test [5] (setting [8]).
Take `COc1ccc2ncc(F)c(CCCN3CCN(C(=O)CCc4ccccc4)C[C@@H]3C(=O)O)c2c1`: the MIC in test [4] (setting [7]) was > 50 µg/mL and > 104 µM; in test [5] (setting [8]), > 104 µM and > 50 µg/mL.
Molecule `COc1ccc2ncc(F)c(CCCN3CCN(C(=O)CSc4ccccc4)C[C@@H]3C(=O)O)c2c1` showed an EC50 in test [2] of under 30 µM. For the same molecule, in test [5] (setting [8]), the MIC was > 100 µM and > 50 µg/mL.
`COc1ccc2ncc(F)c(CCCN3CCN(C/C=C/c4ccccc4)C[C@@H]3C(=O)O)c2c1`: the IC50 in test [1] worked out at 0.19 µM; in test [6], 3.36 µM. In test [2], the EC50 turned out to be 38 µM. Besides, the MIC is 0.2 µg/mL and 0.4 µM in test [4] (setting [7]); 1.7 µM and 0.8 µg/mL in test [5] (setting [8]).
`COc1ccc2ncc(F)c(CCCN3CCN(CCSc4cccs4)C[C@@H]3C(=O)NC(=O)CC(=O)O)c2c1`: the EC50 in test [2] worked out at 0.5 µM. In addition, the MIC in test [4] (setting [7]) is 12.5 µg/mL and 21.8 µM; in test [5] (setting [8]), 21.8 µM and 12.5 µg/mL.
On to `COc1ccc2ncc(F)c(CCCN3CCN(CCc4ccccc4)C[C@@H]3C(=O)O)c2c1`, for which the IC50 in test [1] turned out to be 0.54 µM; in test [6], 12.6 µM. Besides, the response in test [2] was half-maximal at 87 µM (EC50). Besides, the MIC in test [4] (setting [7]) is 3.1 µg/mL and 6.9 µM; in test [5] (setting [8]), 14 µM and 6.3 µg/mL.
Molecule `COc1ccc2ncc(F)c(CCCN3CCN(CCSc4cccs4)[C@@H](C(=O)O)C3)c2c1` gave an EC50 in test [2] of under 30 µM. Also, the MIC in test [4] (setting [7]) was 1.6 µg/mL and 3.3 µM; in test [5] (setting [8]) it was 6.3 µM and 3.1 µg/mL.
As for `COc1ccc2ncc(F)c(C#CCN3CCN(CCSc4cccs4)C[C@@H]3C(=O)O)c2c1`, the IC50 in test [1] was determined as 0.48 µM; in test [6], 2.47 µM. In test [2], the EC50 was under 30 µM. The MIC in test [4] (setting [7]) was 12.5 µg/mL and 25.7 µM; in test [5] (setting [8]) it was 51.5 µM and 25 µg/mL.
`COc1ccc2ncc(F)c(CCCN3CCN(C(=O)CSc4cccs4)C[C@@H]3C(=O)O)c2c1` gave an EC50 in test [2] of 7 µM. Besides, the MIC is > 50 µg/mL and > 99.3 µM in test [4] (setting [7]); > 99.3 µM and > 50 µg/mL in test [5] (setting [8]).
In the case of `COc1ccc2ncc(F)c(/C=C\CN3CCN(CCSc4cccs4)C[C@@H]3C(=O)O)c2c1`, the figures for the IC50 in test [1] and in test [6] were 0.28 µM and 9.92 µM, respectively. The half-maximal effective concentration (EC50) in test [2] is under 30 µM. Further, the MIC in test [4] (setting [7]) was 3.1 µg/mL and 6.4 µM; in test [5] (setting [8]), 25.6 µM and 12.5 µg/mL.
For `COc1ccc2ncc(F)c(C(O)CCN3CCN(CCSc4cccs4)C[C@@H]3C(=O)O)c2c1` (mixture of isomers; 19), the EC50 in test [2] was under 30 µM. The MIC in test [4] is 0.8 ug ml-1 and 1.6 uM; in test [5] (setting [8]) it was 24.7 µM and 12.5 µg/mL.
Take `COc1ccc2ncc(F)c(C(O)CCN3CCN(CCSc4cccs4)C[C@@H]3C(=O)O)c2c1` (mixture of isomers; 20): the MIC was 6.2 ug ml-1 and 12.3 uM in test [4]; 12.5 µg/mL in test [5].
